# Results pooled from the literature.
# Lines come from different studies, so protocols differ.
# Target: TGF-beta receptor type-1 (TGFBR1, Homo sapiens, UniProt P36897)
# Residues used in one study (P36897 34-503): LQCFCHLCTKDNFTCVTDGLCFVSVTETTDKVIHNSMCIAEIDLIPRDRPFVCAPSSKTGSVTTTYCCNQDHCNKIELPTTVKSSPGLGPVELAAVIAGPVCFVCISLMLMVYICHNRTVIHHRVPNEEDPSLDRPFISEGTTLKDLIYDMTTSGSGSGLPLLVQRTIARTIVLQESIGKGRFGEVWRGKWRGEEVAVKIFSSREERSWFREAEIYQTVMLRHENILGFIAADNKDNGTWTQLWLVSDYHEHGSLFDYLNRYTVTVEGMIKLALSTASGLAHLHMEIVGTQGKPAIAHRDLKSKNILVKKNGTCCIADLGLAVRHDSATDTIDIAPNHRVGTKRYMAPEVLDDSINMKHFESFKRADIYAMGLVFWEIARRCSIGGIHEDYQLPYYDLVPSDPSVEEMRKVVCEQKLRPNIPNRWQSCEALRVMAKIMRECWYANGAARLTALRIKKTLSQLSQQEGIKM
SMILES,test,setting,remaining binding [%]
C[C@@H](c1ccc(-n2cnc3c(N)ncnc32)cc1)N1CCc2nn(C)c(Cc3ccccc3)c2C1=O,"binding, competition with immobilised ligand",0.1 µM,82
O=C(N[C@H]1CCCCC/C=C\C2C[C@@]2(C(=O)O)NC(=O)[C@@H]2C[C@@H](Oc3ccncc3)CN2C1=O)OC1CCCC1 (some centres unmarked),"cell-free assay, competition with immobilised ligand",1 µM,100
Nc1ncc2c(n1)-c1c([nH]c3ccc(C#CC4CC4)cc13)CCCC2,"binding, competition with immobilised ligand",1 µM,86
N#Cc1ccccc1CSc1nnc2c(n1)[nH]c1ccccc12,"binding, competition with immobilised ligand",10 µM,100
N[C@H]1CCN(c2nccc(-c3cnn4ncccc34)n2)C1,binding,1 µM,100
FC(F)(F)c1ccc2c(c1)nc(-c1cccnc1)n2C1CC1,"cell-free assay, competition with immobilised ligand",1 µM,78
FC(F)(F)Oc1cccc(-c2cnc3ccc(-c4ccncc4)nn23)c1,"cell-free assay, competition with immobilised ligand",5 µM,83
O=S(=O)(NC1CCC(c2cc(F)ccc2F)(S(=O)(=O)c2ccc(Cl)cc2)CC1)C(F)(F)F (centres unmarked),"cell-free assay, competition with immobilised ligand",1 µM,100
COc1cnc(Nc2cccc(S(N)(=O)=O)c2)nc1N1CCN(c2ccccc2)C(=O)C1,"binding, competition with immobilised ligand",1 µM,100
O=C(c1ccc(Nc2nccc(-c3cc4ccccc4s3)n2)cc1)N1CCC(N2CCCC2)CC1,"binding, competition with immobilised ligand",1 µM,91
C[C@H]1CCN(c2nccc(-c3cnn4ncccc34)n2)C1,binding,1 µM,76
CCN1CCN(Cc2ccc(C(=O)Nc3ccc(C)c(Oc4ccc5c(c4)CC(=O)N5)c3)cc2C(F)(F)F)CC1,"binding, competition with immobilised ligand",1 µM,100
Cc1cnn2ncc(-c3ccnc(N(C)C)n3)c2c1,binding,1 µM,100
Cc1nc(C2CCN(C(=O)c3ccc(OC(F)(F)F)cc3N)CC2)c2ncc(N3CCN(C)CC3)cc2n1,"cell-free assay, competition with immobilised ligand",1 µM,80
O=C(c1ccc(Nc2ncc(Cl)c(-c3cc4ccccc4s3)n2)cc1)N1CCC(N2CCCC2)CC1,"binding, competition with immobilised ligand",1 µM,52
CN(CCCC(F)(F)F)c1nccc(-c2cnn3ncccc23)n1,binding,1 µM,100
CC(=O)Nc1c(C(C)=O)c(=O)n(C)c2nc(-c3ccc(Cl)cc3Cl)c(-c3ccc(Cl)cc3)cc12,"cell-free assay, competition with immobilised ligand",1 µM,82
